Screens (PubChem)
The full list was thinned out, with hits kept by preference.
G6PDH CS: inhibits Leuconostoc G6PDH, flagging false hits in G6PDH-based assays. Purified L. mesenteroides G6PDH, diaphorase/resazurin coupled fluorescence, 45 min. 0.12% of 200,000 active. inhibition, % at 5 µM
Lmaj promast: reduces viability of Leishmania major promastigotes. resazurin fluorescence viability. inhibition, % at 10 µM. 9% of 200,000 active. AID 1063;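 further: promastigotes grown with compound for 44 hours at 28 °C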
Redox H2O2 prof: compounds producing H2O2 with reducing agent – biochemical, NIH compound library profiling, artefact control for MLSCN library redox annotation, primary screen; DTT-dependent redox cycling H2O2, phenol red/HRP absorbance; 100% = 100 µM peroxide control, 0% = buffer; activation, % at 10 µM; 0.03% of 200,000 active;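 active means activation of at least 50% relative to the plate's high and low controls in the primary single-dose screen; inactive means activation below 50%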;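 further: compound incubated with DTT at 0.8 mM final as the reducing agent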
PfG6PD inh: PfG6PD (Plasmodium falciparum) enzyme inhibition; inhibition, % at 20 µM; 0.78% of 350,000 active; AID 504690; PfGluPho enzyme, NADPH resazurin-diaphorase fluorescence;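 active means inhibition reaching at least a set limit at 20 µM in the primary screen, cut at about 59% in these data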;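 further: 0% = DMSO wells with substrate and 100% = DMSO wells lacking glucose-6-phosphate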
Diaphorase act: diaphorase activation or chemical reduction counter-screen; activation factor at 20 µM; 0.005% of 190,000 active; Diaphorase/resazurin coupled assay, resorufin fluorescence, 16 min; stronger effect = higher value; 1 = vehicle wells, 0 = NADH-free wells;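 active means diaphorase activity raised at least twofold by the compound at 20 µM; inactive means activation factor below 2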
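Material: Purified diaphorase enzyme from Clostridium kluyveri | Buffer or medium: 50 mM HEPES pH 7.4 with 4.542 mM MgCl2, 0.005% Tween 20 | Times: 16 min enzyme reaction, ambient temperature | Signal: Red resorufin fluorescence at 544/590 nm excitation/emission | Measure: Increased resorufin signal from activators or reducing compounds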
Diaphorase inh: counter-screen for diaphorase-based assays: diaphorase inhibitors and chemical oxidizers. AID 1217. diaphorase resazurin-to-resorufin fluorescence, NADH, 16 min; bacterial (C. kluyveri) enzyme, not human. 0.69% of 190,000 active. inhibition, % at 20 µM;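 active means primary screen inhibition at 20 µM above a set limit, cut at about 50% in these data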;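 further: plate controls were DMSO with full reaction for no effect and wells lacking NADH for full effect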
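material = Clostridium kluyveri diaphorase enzyme | amount = 0.14 U/mL diaphorase, enzyme working solution | schedule = incubation 16 min, room temperature | detection = fluorescence of resorufin formed from resazurin, Ex 544/Em 590 nm | benchmarks = positive control minus NADH, DMSO neutral control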
* hit, by the source's call; nt = not tested or not shown. Unless noted, no stated cut-off is given here; in the data, active means inhibition above about 50%; inactive means the rest.

SMILES	G6PDH CS	Lmaj promast	Redox H2O2 prof	PfG6PD inh	Diaphorase act	Diaphorase inh
O=C1CN(C(=O)c2cccc(Br)c2)c2ccccc2N1	nt	nt	nt	16	nt	nt
O=C1CN(C(=O)c2ccc(Br)o2)C(c2ccc(F)cc2)c2cc(F)ccc2N1 (stereo not drawn)	8	95*	1	11	0.8	25
CC(C)CN(CCOc1cccc(N2C(=O)C3=C(CCCC3)C2=O)c1)CC(C)C	0	63*	-1	11	0.9	9
Cc1ccccc1-n1c(C)nnc1SCC(=O)N1CC(=O)Nc2ccccc21	1	-7	-2	-1	0.9	9
COc1cc(/C=C2\SC(c3ccc(C)cc3)=NC2=O)cc(OC)c1OC	-46	2	-2	24	0.7	28
CCc1c(C(=O)NC(C)C2CCCO2)csc1C (stereo not drawn)	nt	nt	nt	-2	nt	nt
Cc1sc2nc(C3CC3)nc(SCC(=O)N3CCCc4ccccc43)c2c1C	-24	94*	-1	nt	1	0
OC(COC(c1ccc(Cl)cc1)c1ccc(Cl)cc1)CN1CCc2ccccc2C1 (stereo not drawn)	-9	50	1	25	0.9	7
CCOc1ccc(Nc2nc(N)nc(CN3CCN(c4ccccc4F)CC3)n2)cc1	-2	52*	-3	-2	0.9	12
Cc1cccc(NC(=O)CSc2nc3ccccc3nc2N2CCCC2)c1C	nt	nt	nt	-1	nt	nt
CCOc1ccc(C(=O)Nc2cc(S(=O)(=O)Nc3ccccc3Cl)ccc2N2CCOCC2)cc1	9	97*	0	6	0.9	8
O=C(Nc1nnc(-c2ccc(F)cc2)o1)c1cccc([N+](=O)[O-])c1	3	96*	0	-7	0.9	10
COC(=O)c1cc(O)c(O)c(O)c1	22	-11	0	17	0.5	50*
O=C(CSc1nc2ccccc2[nH]1)c1ccc(Cl)s1	0	80*	1	20	0.9	12
COc1ccc(C=C(C#N)c2ccc(OC)cc2)cc1	nt	nt	nt	14	nt	nt
CCOC(=O)COc1ccc2c(C#N)c3ccccn3c2c1	44	5	0	33	0.5	49
Cc1ccc2nc3c(cc2c1)c(C)nn3-c1ccccc1	nt	nt	nt	-4	nt	nt
COc1ccc(CNC(=O)N2CCN(c3ccccc3)CC2)cc1	nt	nt	nt	6	nt	nt
O=[N+]([O-])c1ccccc1S(=O)(=O)N(CC(O)CN1CCCCC1)c1ccccc1 (stereo not drawn)	nt	nt	nt	0	nt	nt
Cc1ccc(C(=O)NN2C(=O)/C(=C/c3cn(C)c4ccccc34)SC2=S)cc1	7	37	1	11	1.1	-6
CNC(=O)NC(=O)C(C)OC(=O)CCCSc1nc2ccccc2s1 (stereo not drawn)	7	65*	nt	7	0.9	8
COc1ccc(C2=NN(C(=O)CN3CCCCC3)C(c3ccc(C)cc3)C2)cc1 (stereo not drawn)	0	73*	-1	13	1	0
CC(=O)CS(=O)(=O)c1ccc(Oc2ccc(S(=O)(=O)CC(C)=O)cc2)cc1	1	-4	1	-2	0.9	8
Cc1ccc(OCc2nnc(SCC(=O)Nc3ccc4c(c3)OCCO4)n2Cc2ccco2)cc1	6	96*	0	-1	0.8	24
O=C(OCC(=O)N1CCc2ccccc21)c1ccccn1	7	-1	1	-7	1	1
CCOC(=O)c1c(-c2ccccc2)csc1NC(=O)CCN1CCOCC1	10	98*	-1	5	1	0
COc1ccc(C(=O)/C=C/c2ccccc2)c(O)c1	-7	75*	0	12	0.9	11
Cc1cc(C)cc(NS(=O)(=O)c2ccc3c(c2)c(=O)n(C)c(=O)n3C)c1	-5	97*	0	-7	0.8	16
O=C(/C=C/c1ccc(Br)cc1)c1ccc(NC2=NCCCS2)cc1	4	100*	0	1	1.1	-6
CCCCN(CC)Cc1ccc(CNC(=S)Nc2ccccc2F)o1	2	6	-1	2	1.1	-8
